hERG protect = hERG rescue from dofetilide block, primary screen, cell-based, CHO-hERG, FluxOR thallium flux, dofetilide IC70; 0.51% of 310,000 active; Voltage-gated inwardly rectifying potassium channel KCNH2 (Homo sapiens), Q12809; activation (rescue from dofetilide block), less the hit threshold, % at 10 µM; dofetilide IC70 present; AID 1511, 2009;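 active = activation above the mean of controls blocked by dofetilide plus 5 SD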;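 also: thallium influx through hERG after potassium depolarization seen as dye fluorescence rise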
KCNQ1 inh = inhibitors of human KCNQ1 channel, primary screen, cell-based, thallium flux, high-throughput; CHO-K1 KCNQ1, FluxOR thallium flux fluorescence; hits give high values; Potassium voltage-gated channel subfamily KQT member 1 (Homo sapiens), P51787; B-score at 10 µM; 1.3% of 310,000 active;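 active = compounds whose thallium flux B-score, printed positive for inhibition, exceeds three library SD while starting fluorescence stays within three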;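 also: channel opened by potassium depolarization with thallium stimulus after 20 min compound exposure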
KCNQ1 act = potentiators or activators of KCNQ1 channel, primary screen, cell-based, thallium flux, high-throughput. AID 2648, 2010. 0.35% of 310,000 active. Potassium voltage-gated channel subfamily KQT member 1 (Homo sapiens), P51787. CHO-K1 KCNQ1, thallium flux FluxOR fluorescence; hits give high values. B-score at 10 µM;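 active = fluorescence ratio B-score, a plate-corrected score, at least three library SD, with initial intensity B-score within 5 SD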
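Material: CHO-K1 cells stably expressing KCNQ1. Medium: assay buffer for compound exposure, DMSO matched across wells. Reagent: K+/Tl+ depolarizing stimulus. Compound dosing: single-concentration screen. Times: 37 °C overnight plating, 90-min dark dye load, 20-min compound pretreatment. Technique: FluxOR Tl+ flux fluorescence.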
KCNK3 inh = human KCNK3 channel inhibitors, primary screen, CHO cells, FluxOR thallium flux, B-score; Potassium channel subfamily K member 3 (Homo sapiens), O14649; FluxOR fluorescence; hits give low values; B-score at 10 µM; 0.84% of 340,000 active; AID 602410, 2012;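 active = B-score under library mean minus 4 SD, starting fluorescence ratio at most library mean plus 5 SD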;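 also: more negative B-score means stronger inhibition of thallium flux through KCNK3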
KCNK9 block = KCNK9 potassium channel inhibitors, primary screen, HEK293 cells, thallium flux. Potassium channel subfamily K member 9 (Homo sapiens), Q9NPC2. FluxOR thallium flux fluorescence; hits give low values. B-score at 10 µM. 1.2% of 310,000 active;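 active = ratio B-score over 3 SD below the library mean, with starting fluorescence within 5 SD of its mean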;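 also: negative B-score means less thallium flux so channel inhibition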
Cl transport mod = KCC2 cotransporter modulators, thallium flux, primary screen, cell-based, HEK293 KCC2, FluoZin-2 fluorescence, MLSMR | Solute carrier family 12 member 5 (Homo sapiens), Q9H2X9 | KCC2 cells, thallium flux FluoZin-2 fluorescence | B-score of Tl+ flux slope (higher = more flux/activation; lower = inhibition) at 10 µM | 2.2% of 190,000 active;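 active = thallium flux slope and its plate-corrected score both differing from the plate sample mean at a set confidence after two filtering rounds, in either direction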;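 also: slope of fluorescence scaled to starting intensity during 10 to 20 s after thallium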
Large screens that a line does not name were inactive. Rows were chosen to be rich in hits. Some 4.1% of all compounds tested hit in one or more screens of this group.

COc1ccccc1/C=C/C(=O)c1cc(Br)ccc1OC(=O)c1ccco1	hERG protect 5.0
Cc1cccc(C)c1NC(=O)N1CCC(n2cnc3ccccc32)CC1	none (no result: Cl transport mod)
Cc1cc(OCC(=O)Nc2ccccc2N2CCCCC2)ccc1C(C)C	none (no result: Cl transport mod)
COc1ccc(C=C2C=C(C(C)(C)C)C(=O)C(C(C)(C)C)=C2)cc1OC	KCNQ1 inh 6 (no result: Cl transport mod)
CC(C)C(NC(=O)c1ccc(C(C)(C)C)cc1)C(=O)N1CCC(C(N)=O)CC1 (stereo not given)	none (no result: hERG protect, KCNQ1 inh, KCNQ1 act, KCNK9 block, Cl transport mod)
CCCC(c1nnnn1C(C)(C)C)N1CCN(C(=O)c2ccco2)CC1 (stereo not given)	none
Cc1nc2sccn2c1-c1nc(-c2cc3ccccc3o2)cs1	KCNK9 block -7.14
C=CCn1c(Sc2ccccc2)nc2c1c(=O)[nH]c(=O)n2C	none
O=C(Nc1cccnc1)c1cc(-c2cccc(Cl)c2)on1	none (no result: Cl transport mod)
COc1cc(C2NC(=O)NC(C)=C2C(=O)OCC2CCCCC2)ccc1O (stereo not given)	hERG protect 7.1 (no result: Cl transport mod)
Cn1c(=O)c(C(=O)NCc2ccccc2)c(O)c2ccccc21	none (no result: Cl transport mod)
CCC(C)OC(=O)C[N+](C)(C)CCOC1CC2CCC1(C)C2(C)C (stereo not given)	KCNQ1 inh 7
S=C(Nc1ccc(Br)cc1)N1CCn2cccc2C1c1cccnc1 (stereo not given)	KCNQ1 act 22
CCN(C(=S)NC(=O)c1ccccc1Br)C1CCCCC1	hERG protect 57.0, KCNQ1 act 36, Cl transport mod 62.6
CCNC(=S)N/N=C/c1c(Cl)cccc1Cl	Cl transport mod 9.33
c1ccc2c(c1)CCN(c1ncnc3c1[nH]c1ccccc13)C2	KCNQ1 inh 11, KCNK3 inh -8.7 (no result: Cl transport mod)
Oc1ccccc1Cn1c(-c2ccccc2O)nc2ccccc21	none
CCC(=O)NC1=C(Cl)C(=O)C(NC(=O)CC)=C(Cl)C1=O	KCNK3 inh -11 (no result: hERG protect, KCNQ1 inh, KCNQ1 act, KCNK9 block)
C#Cc1ccc([C@@H]2C=C(C(=O)N3CCN(Cc4ccccc4)CC3)O[C@H](OCC)[C@H]2CCCO)cc1	Cl transport mod -3.78
COc1ccc(C(=O)Nc2ccccc2N2CCCC2)cc1S(=O)(=O)N1CCOCC1	none (no result: Cl transport mod)
CCCCn1c(-c2csc3c2CCC(C)C3)n[nH]c1=S (stereo not given)	Cl transport mod 22.4
C/C(=N\NC(=O)COc1cccc(C)c1)c1ccc2ccccc2c1O	none (no result: Cl transport mod)
CCCOc1ccc(C2CC(=O)Nc3cc(OC)c(OC)cc32)cc1 (stereo not given)	none (no result: Cl transport mod)
O=C(NCc1ccc2c(c1)OCO2)C1CC(=O)N(C2CCCCCC2)C1 (stereo not given)	hERG protect 5.4
CN(CC(=O)Nc1ccc(F)cc1)C(=O)CCc1ccccc1	none (no result: Cl transport mod)
CCCCC1C(=O)N(c2ccccc2)N(c2ccc(O)cc2)C1=O (stereo not given)	KCNK3 inh -10.3 (no result: hERG protect, KCNQ1 inh, KCNQ1 act, KCNK9 block, Cl transport mod)
CN(CC(=O)Nc1ccccc1C(F)(F)F)C(=O)c1ccccc1Sc1ccccc1C#N	KCNK3 inh -9.17 (no result: hERG protect, KCNQ1 inh, KCNQ1 act, KCNK9 block, Cl transport mod)
CCOc1ccccc1N(CC(=O)N1CCCCCC1)S(C)(=O)=O	none
COc1ccc(NS(=O)(=O)c2ccc3ccccc3c2)c2ncccc12	hERG protect 5.7, KCNQ1 act 11 (no result: Cl transport mod)
O=C(CNC(=O)c1cccc(Cl)c1)NCCCSc1ccccc1	none (no result: Cl transport mod)
O=C1OC2(c3ccccc31)c1ccccc1-c1ccccc12	none (no result: hERG protect, KCNQ1 inh, KCNQ1 act, KCNK9 block, Cl transport mod)
NC(=O)c1ccc[n+]([C@H]2O[C@@H](COP(=O)([O-])OP(=O)(O)OC[C@H]3O[C@@H](n4cnc5c(N)ncnc54)[C@H](O)[C@@H]3O)[C@H](O)[C@@H]2O)c1	none (no result: hERG protect, KCNQ1 inh, KCNQ1 act, KCNK9 block, Cl transport mod)
O=[N+]([O-])c1ccc(/C=N/Nc2nc(N3CCCCCC3)nc(N3CCCCCC3)n2)o1	KCNQ1 inh 6, KCNK9 block -7
COc1ccccc1Nc1nc(-c2ccccc2)nc2ccccc12	KCNK9 block -7.2
COc1ccc(C)cc1NC(=O)C(=O)NNC(=O)COc1ccc(Cl)cc1	hERG protect 87.7, KCNQ1 act 59, Cl transport mod 77.9
COc1ccc(-n2ncc3c2CC(C)(C)CC3NC(=O)c2ocnc2C)cc1 (stereo not given)	none (no result: Cl transport mod)
CN1CCN(S(=O)(=O)c2ccc3c(c2)oc(=O)n3C)CC1	none (no result: Cl transport mod)
N#C/C(=N\Nc1ccc(F)cc1)C(=O)C1CC1	none
Cc1ccc(/C=C/C(=O)c2cc(Br)ccc2OC(=O)c2ccco2)cc1	none
CC1(C)Cc2c(sc3c2C2=NCCN2C=N3)CO1	Cl transport mod 7
Cc1ccsc1/C=C(\CC(=O)O)c1nc2ccccc2o1	none (no result: Cl transport mod)
CC(Sc1ccc(Cl)cc1)C(=O)NNC(=O)c1ccco1 (stereo not given)	none (no result: hERG protect, KCNQ1 inh, KCNQ1 act, KCNK9 block, Cl transport mod)
CCC(C)[C@H](N)C(=O)NC[C@H]1CC[C@H](C(=O)N[C@@H](Cc2ccccc2)C(=O)O)CC1 (stereo not given in full)	none (no result: Cl transport mod)
COC(=O)C1=C(COc2ccc(F)cc2)NC(=O)NC1c1ccc(C)cc1C (stereo not given)	hERG protect 7.4 (no result: Cl transport mod)
CCN1C=C(Cc2cccs2)C2=C(C1)C(c1cccs1)C(C#N)=C(N)O2 (stereo not given)	KCNK3 inh -9, KCNK9 block -7.4
CC(C)OC(=O)c1cc(NC(=S)Nc2ccc([N+](=O)[O-])cc2)cc(C(=O)OC(C)C)c1	KCNQ1 inh 10
CC(CNC(=O)COc1ccccc1)OC(=O)Nc1ccc(Cl)c(Cl)c1 (stereo not given)	KCNQ1 act 9
CCOC(=O)N1C2=NC(C(=O)OC)=C(C(=O)OC)[C@@H]3N(Cc4ccccc4)c4ccccc4[C@]23C[C@H]1C(=O)OC	KCNK9 block -7.71 (no result: KCNK3 inh, Cl transport mod)
CSc1nc(-c2ccccc2)[nH]c(=S)c1C(C)=O	hERG protect 32, KCNQ1 act 44, Cl transport mod 21
CCCCn1nnc(NC(=O)c2ccc(-c3cccc([N+](=O)[O-])c3)o2)n1	hERG protect 21.6 (no result: KCNK3 inh)
CCCn1c(N)c(N(CCOC)C(=O)c2cc(S(=O)(=O)N3CCCCCC3)ccc2OC)c(=O)[nH]c1=O	none (no result: Cl transport mod)
Cc1ccc(NC(=O)c2c(Cl)n(C)c3ccccc23)cc1	KCNK9 block -7.1 (no result: Cl transport mod)
COc1ccc(NS(=O)(=O)c2cc(NC(=O)COc3ccc(OC)cc3)ccc2N2CCOCC2)cc1	none (no result: hERG protect, KCNQ1 inh, KCNQ1 act, KCNK9 block, Cl transport mod)
CCCCn1c(NC(=O)c2ccc(F)cc2)c(C#N)c2nc3ccccc3nc21	KCNQ1 inh 6 (no result: KCNK3 inh, Cl transport mod)

Screening data: PubChem, several laboratories
